Compounds with a hit are over-represented: about 2% of the library has one in this group of screens.
FID counter – compounds displacing fluorescent DNA intercalator, primary screen, artefact control for HCV NS3 helicase inhibitor project, biochemical, FID fluorescence; DNA fluorescent intercalator displacement; inhibition, % at 7.9 µM; 290,000 compounds, 0.17% hits; AID 1845, 2009; in the data active means inhibition above about 37%;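 further: 0% = vehicle and 100% = reference compound; higher means more ethidium bromide displaced from hairpin DNA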
HCV core dimer – inhibitors of HCV core protein dimerization, primary screen, biochemical, TR-FRET, high-throughput | TR-FRET GST/Flag-core106 dimerization, 1536-well | inhibition, % at 5 µM | 300,000 compounds, 0.33% hits | AID 1899, 2009;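 active means inhibition above the mean of all tested compounds plus 3 SD, set per screening campaign, cut at about 45% in these data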
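System – GST-tagged and Flag-tagged HCV core protein residues 1-106 · Repeats – one well for each compound · Technique – TR-FRET 671 and 617 nm emission · Doses – one concentration, 5 µM, in 0.5% DMSO · Times – 4 h, 22.5 °C incubation · Also added – Eu donor and XL665 acceptor anti-tag antibodies · Measure – percent inhibition of core106 dimerization signal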
PABP polyA inh – PABP poly(A) RNA binding inhibitors, primary screen, biochemical, fluorescence polarization, uHTS | inhibition, % at 35 µM | 290,000 compounds, 1% hits | Polyadenylate-binding protein 1 (Homo sapiens), P11940;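 further: calls also rest on retests at 20 µM and on dose response follow-up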
Target sequence (P11940 whole entry, looked up): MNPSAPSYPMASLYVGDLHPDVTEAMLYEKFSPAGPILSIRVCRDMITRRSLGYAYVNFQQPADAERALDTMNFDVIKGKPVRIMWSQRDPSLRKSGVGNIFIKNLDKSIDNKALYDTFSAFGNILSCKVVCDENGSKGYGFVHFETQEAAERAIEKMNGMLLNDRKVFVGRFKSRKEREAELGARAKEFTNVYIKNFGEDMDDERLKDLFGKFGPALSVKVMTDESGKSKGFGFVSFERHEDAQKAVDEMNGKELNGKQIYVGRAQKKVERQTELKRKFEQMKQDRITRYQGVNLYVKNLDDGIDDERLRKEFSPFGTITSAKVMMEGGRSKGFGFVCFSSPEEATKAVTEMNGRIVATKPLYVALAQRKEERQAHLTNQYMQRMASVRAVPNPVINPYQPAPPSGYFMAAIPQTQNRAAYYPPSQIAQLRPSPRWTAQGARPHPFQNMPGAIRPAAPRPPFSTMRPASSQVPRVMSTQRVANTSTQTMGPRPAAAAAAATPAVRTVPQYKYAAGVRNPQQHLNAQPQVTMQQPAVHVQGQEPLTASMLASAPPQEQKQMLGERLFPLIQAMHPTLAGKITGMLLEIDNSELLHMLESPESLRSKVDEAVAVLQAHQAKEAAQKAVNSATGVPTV
NS3 helicase inh – inhibitors of HCV NS3 helicase, primary screen, biochemical, Cy5 molecular beacon fluorescence; Hepatitis C virus NS3 helicase; NS3 helicase DNA unwinding; inhibition, % at 10.9 µM; 290,000 compounds, 0.56% hits;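 active means inhibition above the mean of all tested compounds plus 3 SD, set per campaign, cut at about 35% in these data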;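 further: 0% = DMSO wells and 100% = thioflavine S control wells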
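Material: hepatitis C virus NS3 helicase domain fragment enzyme; measured by: Cy5 fluorescence, 0 and 60 min reads; control set: DMSO and thioflavine S; incubation: 60 min unwinding reaction at 25 °C after ATP addition; read-out basis: % inhibition from 60/0 min fluorescence ratio, DMSO 0%, thioflavine S 100%; repeats: singlicate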
MLLE-PAM2 inh – inhibitors of PABP1 MLLE–PAM2 peptide binding, primary screen, biochemical, fluorescence polarization, FITC-PAM2, GST-MLLE. Polyadenylate-binding protein 1 (Homo sapiens), P11940. inhibition, % at 20 µM. 360,000 compounds, 0.36% hits. AID 588489, 2011; in the data active means inhibition above about 35%, passing the limit was not always enough;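 further: plate controls were DMSO wells with GST-MLLE for no effect and wells lacking GST-MLLE protein for full effect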
eIF4H FP inh – human eIF4H binding inhibitors, primary screen, translation initiation inhibitor project, biochemical, uHTS, fluorescence polarization; Eukaryotic translation initiation factor 4H (Homo sapiens), Q15056; eIF4H fluorescence polarization binding assay; inhibition, % at 35 µM; 290,000 compounds, 0.94% hits; AID 2012, 2009;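 further: calls also rest on retests at 20 µM and on dose response follow-up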
Numbers without * were called inactive. Unless noted, how the calls were made is not given here.

Cc1ccc(-n2c(C)cc3c2CCCC3=O)cc1 was read as FID counter -8.9, HCV core dimer -1.9, PABP polyA inh 21.4, NS3 helicase inh 2.4, MLLE-PAM2 inh 41.6* and eIF4H FP inh 20.3.
Cc1nnc(SCC(=O)Nc2sccc2C#N)s1 was read as FID counter -4.5, HCV core dimer 33.3, PABP polyA inh 21.7, NS3 helicase inh 17.8, MLLE-PAM2 inh 3.4 and eIF4H FP inh 49.5.
`Cc1cc2[nH]c3c4ccccc4nc(C)c3c2cc1C` gave MLLE-PAM2 inh -1.6.
Screening Cc1nc2c([nH]1)C1(CCN(Cc3ccccc3)CC1)C(C#N)=C(N)O2 returned FID counter -7.7, HCV core dimer -2.4, PABP polyA inh 66.1*, NS3 helicase inh 8.4, MLLE-PAM2 inh 4.6 and eIF4H FP inh 45.0*.
For O=C(O)CN1C(=O)/C(=C\c2cccc(OCc3ccc(Cl)cc3)c2)SC1=S the results were FID counter 12.2, HCV core dimer 15.2, PABP polyA inh 3.1, NS3 helicase inh 20.1, MLLE-PAM2 inh 19.8 and eIF4H FP inh -4.4.
Screening O=C(/C=C/c1ccccc1)NCc1ccco1 returned FID counter -1.3, HCV core dimer -1.6, PABP polyA inh -3.8, NS3 helicase inh 2.0, MLLE-PAM2 inh -9.3 and eIF4H FP inh -6.3.
`O=C(N/N=C/C=C\c1ccco1)c1cccnc1` gave FID counter 0.7, HCV core dimer -10.9, PABP polyA inh 41.0*, NS3 helicase inh 8.8, MLLE-PAM2 inh 2.1 and eIF4H FP inh 61.6*.
For O=C1OC(c2ccc3c(c2)OCO3)=N/C1=C\c1ccc(C(=O)O)cc1 the results were FID counter -8.4, HCV core dimer -20.3, PABP polyA inh -1.0, NS3 helicase inh 23.1, MLLE-PAM2 inh -0.4 and eIF4H FP inh 54.9*.
For Cc1ccc(-c2cc(-c3ccccc3)c3c(N)c(S(C)(=O)=O)sc3n2)cc1 the results were FID counter -14.6, HCV core dimer 9.8, PABP polyA inh 125.4*, NS3 helicase inh 5.1, MLLE-PAM2 inh 7.9 and eIF4H FP inh 105.0*.
`COc1ccc(/C=N\Nc2ccccn2)c(OC)c1` gave FID counter -2.0, PABP polyA inh -7.0, NS3 helicase inh 4.1, MLLE-PAM2 inh 1.3 and eIF4H FP inh -2.5.
Cc1ccc(N(CC(N)=O)C2SC(=O)N(Cc3ccccc3)C2=O)cc1 (centres undefined) was read as FID counter 1.1, HCV core dimer 2.9, PABP polyA inh -1.8, NS3 helicase inh -2.9, MLLE-PAM2 inh 41.6* and eIF4H FP inh -1.6.
COc1cccc(C(=O)Nc2ccc(C)cc2)c1 was read as FID counter -0.7, HCV core dimer -3.6, PABP polyA inh -5.9, NS3 helicase inh 3.2, MLLE-PAM2 inh -2.3 and eIF4H FP inh 4.9.
CC(C)S(=O)(=O)NC(=O)C1(C)CCN1C(=O)Cc1ccccc1 (centres undefined) was read as MLLE-PAM2 inh 3.8.
For O=C(CSc1n[nH]c(=O)[nH]c1=O)Nc1ccc2c(c1)C(=O)c1ccccc1C2=O the results were FID counter 8.4, HCV core dimer 41.7, PABP polyA inh 74.7*, NS3 helicase inh 2.2, MLLE-PAM2 inh 13.0 and eIF4H FP inh 97.7*.
Screening O=C(Nc1cccc(-n2cnnn2)c1)c1cc(Cl)ccc1Cl returned FID counter -13.9, HCV core dimer 4.4, PABP polyA inh 7.2, NS3 helicase inh 1.5, MLLE-PAM2 inh -2.9 and eIF4H FP inh -2.8.
Screening CCn1c(C)[n+](CCOC(C)=O)c2cc(Cl)c(Cl)cc21 returned FID counter 10.0, HCV core dimer 1.7, PABP polyA inh 62.1*, NS3 helicase inh -2.7, MLLE-PAM2 inh -128.0 and eIF4H FP inh 0.3.
For NS(=O)(=O)c1cccc(NC(=O)COC(=O)c2ccc(S(=O)(=O)N3CCOCC3)cc2)c1 the results were MLLE-PAM2 inh -14.7.
For O=c1nc2s/c(=C\c3ccc(-c4ccccc4[N+](=O)[O-])o3)c(=O)n2nc1-c1ccccc1 the results were FID counter -18.2, PABP polyA inh 16.8, NS3 helicase inh 42.8*, MLLE-PAM2 inh 72.6 and eIF4H FP inh 102.1.
`CCn1c(=S)sc2c(=O)n(-c3ccccc3)c(=S)[nH]c21` gave FID counter -1.3, HCV core dimer 3.3, PABP polyA inh 0.5, NS3 helicase inh 13.8, MLLE-PAM2 inh 5.2 and eIF4H FP inh -16.1.
`Cc1[nH]c2ccccc2c1C(O)c1ccncc1` (centres undefined) gave FID counter -1.0, HCV core dimer -4.3, PABP polyA inh -2.3, NS3 helicase inh -9.6, MLLE-PAM2 inh 6.3 and eIF4H FP inh 13.4.
For Nc1ccc(O)c2c1C(=O)c1ccccc1C2=O the results were FID counter -5.2, HCV core dimer 2.6, PABP polyA inh 3.9, NS3 helicase inh 17.2, MLLE-PAM2 inh 86.7* and eIF4H FP inh 123.4.
Screening CCCCN(C(=O)Cc1ccc2c(c1)OCCO2)c1c(N)n(CC(C)C)c(=O)[nH]c1=O returned MLLE-PAM2 inh 15.1.
Screening Cc1ccccc1Cn1nnc(-c2ccc(F)cc2)n1 returned FID counter -14.5, HCV core dimer -3.1, PABP polyA inh 5.0, NS3 helicase inh -17.9, MLLE-PAM2 inh -2.2 and eIF4H FP inh -8.3.
For CC1(C)Cc2c(sc(NC(=O)c3ccco3)c2C#N)C(C)(C)N1 the results were HCV core dimer -8.7, PABP polyA inh 98.8* and eIF4H FP inh 60.7*.
`COCCN(CCOC)Cc1c(O)ccc2c1O/C(=C\c1ccc(C)o1)C2=O` gave FID counter -25.2, HCV core dimer -2.2, PABP polyA inh 35.8, NS3 helicase inh 15.2, MLLE-PAM2 inh -1.1 and eIF4H FP inh 51.1*.
C=CCOn1c(=O)c(-c2ccccc2)[n+]([O-])c2ccccc21 was read as FID counter -12.1, HCV core dimer -5.2, PABP polyA inh 8.8, NS3 helicase inh -14.4, MLLE-PAM2 inh -13.8 and eIF4H FP inh 5.1.
`CC(C)CNS(=O)(=O)c1ccc(S(=O)(=O)N2CCC3(CC2)OCCO3)cc1` gave FID counter -12.3, HCV core dimer -0.2, PABP polyA inh active, NS3 helicase inh 3.0, MLLE-PAM2 inh 5.9 and eIF4H FP inh inconclusive.
Screening O=C(Nc1ccccc1OC(F)F)c1ccc(S(=O)(=O)N2CCOCC2)cc1 returned FID counter -8.3, HCV core dimer 0.8, PABP polyA inh 4.0, NS3 helicase inh 4.0, MLLE-PAM2 inh -17.2 and eIF4H FP inh -3.8.

Screening data as filed in PubChem.
